Source: ChEMBL document CHEMBL1140815, “Synthesis and structure-activity relationship studies of tyrosine-based antagonists at the human P2X7 receptor” (Bioorg Med Chem Lett, 2008)
pIC50: −log10 of the molar value.

Legend:
P2X purinoceptor 7 [1] = molecular target: T1, P2X purinoceptor 7 (Homo sapiens, UniProt Q99572); assay: Antagonist activity at human purinergic P2X7 receptor expressed in HEK293 cells assessed as inhibition of BzATP-induced ethidium bromide uptake; type: functional, cell-based
T1 sequence (Q99572 whole entry): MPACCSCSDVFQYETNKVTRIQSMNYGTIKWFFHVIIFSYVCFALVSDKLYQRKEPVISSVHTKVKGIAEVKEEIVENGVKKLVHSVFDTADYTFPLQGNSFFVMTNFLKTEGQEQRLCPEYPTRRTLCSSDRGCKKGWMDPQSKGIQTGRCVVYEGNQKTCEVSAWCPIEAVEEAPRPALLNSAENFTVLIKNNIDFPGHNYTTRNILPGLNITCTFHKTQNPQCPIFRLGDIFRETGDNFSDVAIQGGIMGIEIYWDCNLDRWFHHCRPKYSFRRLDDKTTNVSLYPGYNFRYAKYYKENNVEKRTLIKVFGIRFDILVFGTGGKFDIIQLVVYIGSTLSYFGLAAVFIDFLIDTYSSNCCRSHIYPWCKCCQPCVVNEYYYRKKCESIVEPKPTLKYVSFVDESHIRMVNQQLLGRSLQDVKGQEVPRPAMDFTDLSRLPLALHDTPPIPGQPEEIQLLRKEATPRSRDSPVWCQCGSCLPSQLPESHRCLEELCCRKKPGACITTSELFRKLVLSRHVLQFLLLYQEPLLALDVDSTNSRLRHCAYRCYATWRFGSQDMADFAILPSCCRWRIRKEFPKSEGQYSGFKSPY
Procedure, shortened: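 Adherent HEK293 cells stably expressing human P2X7, resuspended at 2.5×10^6 cells/ml in HEPES salt solution (mM: ethidium bromide 0.1, EDTA 1, glucose 5, HEPES 20, KCl 140; pH 7.4). Cells added to compound-containing wells, then BzATP; 37°C for 120 min. Ethidium accumulation read by fluorescence (ex 530/em 590). IC50 from concentration–response curves; mean ± SD, 3–11 repeats.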

THP-1 [2] = assay: Inhibition of BzATP-stimulated IL1-beta release in human THP1 cells at 1 uM by ELISA; type: functional
[3] = molecular target: T2, P2X purinoceptor 7 (Homo sapiens) (UniProt Q99572); assay: Antagonist activity at human purinergic P2X7 receptor expressed in HEK293 cells assessed as inhibition of BzATP-induced ethidium bromide uptake at 10 uM; type: functional, cell-based
T2 sequence (whole entry): T1 sequence (Q99572 whole entry)

P2X purinoceptor 7 [4] = molecular target: T1, P2X purinoceptor 7; assay: Antagonist activity at human purinergic P2X7 receptor expressed in HEK293 cells assessed as inhibition of ATP-induced K(+) efflux; type: functional, cell-based
THP-1 [5] = assay: Inhibition of BzATP-stimulated IL1-beta release in human THP1 cells by ELISA; type: functional, cell-based
Procedure, shortened: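 Compound given as a 30 min pretreatment, then 1 mM BzATP for 30 min. Mature IL-1β in the centrifuged supernatant quantified by ELISA.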

`CC(C)(C)OC(=O)N1CCN(C(=O)[C@H](Cc2ccc(OS(=O)(=O)c3ccc(C#N)cc3)cc2)NC(=O)OCc2ccccc2)CC1` gave a pIC50 (P2X purinoceptor 7 [1]) of 6.11 and an inhibition at 1 µM (THP-1 [2]) of 60%.

For `Cc1ccc(S(=O)(=O)Oc2ccc(C[C@H](NC(=O)OCc3ccccc3)C(=O)N3CCN(C(=O)c4ccccc4)[C@H](C)C3)cc2)cc1`, the pIC50 (P2X purinoceptor 7 [1]) was 6.59 and the inhibition at 1 µM (THP-1 [2]) was 65%.

In the case of `CC(C)(C)OC(=O)N1CCN(C(=O)[C@H](Cc2ccc(OS(=O)(=O)c3ccc(Br)cc3)cc2)NC(=O)OCc2ccccc2)CC1`, the pIC50 (P2X purinoceptor 7 [1]) was 6.29 and the inhibition at 1 µM (THP-1 [2]) was 68%.

`Cc1ccc(S(=O)(=O)Oc2ccc(C[C@@H](NC(=O)OCc3ccccc3)C(=O)N3CCN(C(=O)OC(C)(C)C)CC3)cc2)cc1` gave a pIC50 (P2X purinoceptor 7 [1]) of 6.06 and an inhibition at 1 µM (THP-1 [2]) of 56%.

In the case of `O=C(N[C@@H](Cc1ccc(OS(=O)(=O)c2ccc(NC(=S)NCCCCNC(=S)Nc3ccc(S(=O)(=O)Oc4ccc(C[C@H](NC(=O)OCc5ccccc5)C(=O)N5CCN(C(=O)c6ccccc6)CC5)cc4)cc3)cc2)cc1)C(=O)N1CCN(C(=O)c2ccccc2)CC1)OCc1ccccc1`, the inhibition at 1 µM (THP-1 [2]) was 37% and the inhibition [3] was 28%.

With `Cc1ccc(S(=O)(=O)Oc2ccc(C[C@H](NC(=O)OCc3ccccc3)C(=O)N3CCN(C(=O)c4ccccc4)CC3)cc2)cc1` the pIC50 (P2X purinoceptor 7 [1]) was 6.22 and the inhibition at 1 µM (THP-1 [2]) was 70%.

In the case of `Cc1ccc(S(=O)(=O)Oc2ccc(C[C@H](NC(=O)OCc3ccccc3)C(=O)N3CCN(C(=O)c4ccc(C(F)(F)F)cc4)CC3)cc2)cc1`, the pIC50 (P2X purinoceptor 7 [1]) was 6.14 and the inhibition at 1 µM (THP-1 [2]) was 65%.

Molecule `Cc1ccc(S(=O)(=O)Oc2ccc(C[C@H](NC(=O)OCc3ccccc3)C(=O)N3CCN(C(=O)OC(C)(C)C)CC3)cc2)cc1` has a pIC50 (P2X purinoceptor 7 [1]) of 5.81 and an inhibition at 1 µM (THP-1 [2]) of 72%.

`Cc1ccc(S(=O)(=O)Oc2ccc(C[C@H](NC(=O)OCc3ccccc3)C(=O)N3CCN(C(=O)c4ccc(F)cc4)CC3)cc2)cc1` showed a pIC50 (P2X purinoceptor 7 [1]) of 6.50 and an inhibition at 1 µM (THP-1 [2]) of 68%.

In the case of `Cc1ccc(S(=O)(=O)Oc2ccc(C[C@H](NC(=O)OCc3ccccc3)C(=O)N3CCN(C(=O)c4ccc(N(C)C)cc4)[C@@H](C)C3)cc2)cc1`, the inhibition at 1 µM (THP-1 [2]) was 68% and the inhibition [3] was 54%.

With `O=C(N[C@@H](Cc1ccc(OS(=O)(=O)c2ccc([N+](=O)[O-])cc2)cc1)C(=O)N1CCN(C(=O)c2ccccc2)CC1)OCc1ccccc1` the pIC50 (P2X purinoceptor 7 [1]) was 6.93 and the inhibition at 1 µM (THP-1 [2]) was 48%.

Molecule `Cc1ccc(S(=O)(=O)Oc2ccc(C[C@H](NC(=O)OCc3ccccc3)C(=O)N3CCN(C(=O)c4ccccc4)C[C@@H]3C)cc2)cc1` has a pIC50 (P2X purinoceptor 7 [1]) of 6.30 and an inhibition at 1 µM (THP-1 [2]) of 45%.

For `CC(C)(C)OC(=O)N1CCN(C(=O)[C@H](Cc2ccc(OS(=O)(=O)c3cccc4cnccc34)cc2)NS(=O)(=O)c2cccc3cnccc23)CC1`, the pIC50 (P2X purinoceptor 7 [4]) was 7.40.

`CN([C@@H](Cc1ccc(OS(=O)(=O)c2cccc3cnccc23)cc1)C(=O)N1CCN(c2ccccc2)CC1)S(=O)(=O)c1cccc2cnccc12` showed a pIC50 (P2X purinoceptor 7 [1]) of 6.76, an inhibition at 1 µM (THP-1 [2]) of 83% and a pIC50 (THP-1 [5]) of 6.73.

With `C[C@H]1CN(C(=O)[C@H](Cc2ccc(OS(=O)(=O)c3ccc(C#N)cc3)cc2)NC(=O)OCc2ccccc2)CCN1C(=O)c1ccc(N(C)C)cc1` the pIC50 (P2X purinoceptor 7 [1]) was 6.27 and the inhibition at 1 µM (THP-1 [2]) was 59%.

Molecule `C[C@H]1CN(C(=O)[C@H](Cc2ccc(OS(=O)(=O)c3ccc(I)cc3)cc2)NC(=O)OCc2ccccc2)CCN1C(=O)c1ccc(N(C)C)cc1` has an inhibition at 1 µM (THP-1 [2]) of 61% and an inhibition [3] of 55%.

Work on `CC(C)(C)OC(=O)N1CCN(C(=O)[C@H](Cc2ccc(OS(=O)(=O)c3ccc(CBr)cc3)cc2)NC(=O)OCc2ccccc2)CC1` yielded a pIC50 (P2X purinoceptor 7 [1]) of 5.61 and an inhibition at 1 µM (THP-1 [2]) of 52%.

Work on `Cc1ccc(S(=O)(=O)Oc2ccc(C[C@H](NC(=O)OCc3ccccc3)C(=O)N3CCN(C(=O)c4ccc(N(C)C)cc4)CC3)cc2)cc1` yielded a pIC50 (P2X purinoceptor 7 [1]) of 5.70 and an inhibition at 1 µM (THP-1 [2]) of 65%.

Work on `CC(C)(C)OC(=O)N1CCN(C(=O)[C@H](Cc2ccc(OS(=O)(=O)c3ccc(F)cc3)cc2)NC(=O)OCc2ccccc2)CC1` yielded a pIC50 (P2X purinoceptor 7 [1]) of 5.23 and an inhibition at 1 µM (THP-1 [2]) of 56%.

`CC(C)(C)OC(=O)N1CCN(C(=O)[C@H](Cc2ccc(OS(=O)(=O)c3ccc(I)cc3)cc2)NC(=O)OCc2ccccc2)CC1` gave a pIC50 (P2X purinoceptor 7 [1]) of 5.45 and an inhibition at 1 µM (THP-1 [2]) of 72%.

`Cc1ccc(S(=O)(=O)Oc2ccc(C[C@H](NC(=O)OCc3ccccc3)C(=O)N3CCN(C(=O)c4ccccc4)[C@@H](C)C3)cc2)cc1` was tested, and the pIC50 (P2X purinoceptor 7 [1]) was 6.59 and the inhibition at 1 µM (THP-1 [2]) was 69%.

`Cc1ccc(S(=O)(=O)Oc2ccc(C[C@H](NC(=O)OCc3ccccc3)C(=O)N3CCN(C(=O)c4ccc(Br)cc4)CC3)cc2)cc1` was tested, and the pIC50 (P2X purinoceptor 7 [1]) was 6.32, the inhibition at 1 µM (THP-1 [2]) was 78% and the pIC50 (THP-1 [5]) was 6.06.

With `Cc1ccc(S(=O)(=O)Oc2ccc(C[C@@H](C(=O)N3CCN(C(=O)c4ccccc4)CC3)N(C)C(=O)OCc3ccccc3)cc2)cc1` the pIC50 (P2X purinoceptor 7 [1]) was 5.87 and the inhibition at 1 µM (THP-1 [2]) was 47%.

For `CC(C)(C)OC(=O)N1CCN(C(=O)[C@H](Cc2ccc(OS(=O)(=O)c3ccc(OC(F)(F)F)cc3)cc2)NC(=O)OCc2ccccc2)CC1`, the pIC50 (P2X purinoceptor 7 [1]) was 6.14 and the inhibition at 1 µM (THP-1 [2]) was 46%.
